Test results reported in ChEMBL document CHEMBL1135607, “1-Benzyl-3-(5'-hydroxymethyl-2'-furyl)indazole (YC-1) derivatives as novel inhibitors against sodium nitroprusside-induced apoptosis” (2002).

Organism: Rattus norvegicus
Test: Effect on the survival of rat aortic smooth muscle cells
Assay type: functional
Design: concentration or dose not given beside the values
Method in brief: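 Rat aortic smooth muscle cells in culture, pretreated 30 min with test compound at 30 μM, then vehicle or sodium nitroprusside (1 mM) added for another 24 h. Viability read by MTT assay and TUNEL.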
In the case of `CNCc1ccc(-c2nn(Cc3ccccc3)c3ccccc23)o1`, the Cell survival is reported as 57.2%. `COC(=O)c1ccc(-c2nn(Cc3ccccc3)c3ccccc23)o1` gave a Cell survival of 78%. Work on `COc1ccc2c(-c3ccc(CO)o3)nn(Cc3ccccc3)c2c1` yielded a Cell survival of 84.5%. With `OCc1ccc(-c2nn(-c3ccccc3)c3ccccc23)o1` the Cell survival was 93.9%. `OCc1ccc(-c2nn(Cc3ccccc3)c3cc(F)ccc23)o1` was tested, and the Cell survival was 83.3%. `OCc1ccc(-c2nn(Cc3ccccc3)c3ccccc23)o1` showed a Cell survival of 94.7%. `Cc1ccc(-c2nn(Cc3ccccc3)c3ccccc23)o1` showed a Cell survival of 31.1%. `COCc1ccc(-c2nn(Cc3ccccc3)c3ccccc23)o1` gave a Cell survival of 93.2%. In the case of `CCN(CC)Cc1ccc(-c2nn(Cc3ccccc3)c3ccccc23)o1`, the Cell survival is reported as 39.7%. Compound SODIUM NITROPRUSSIDE has a Cell survival of 41.3%. Compound `OCc1ccc(-c2nn(Cc3ccccc3)c3cc4c(cc23)OCO4)o1` has a Cell survival of 75.8%.
